The values that follow come from PubChem BioAssay.

The nature of test [1]: Her2 expression decrease, cell viability multiplex – SKBR3 breast tumor cells, AlphaScreen, ATP viability, primary screen (AID 461;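 active = Her2 level under about 52% in both replicate screens, with viability over 70% of control, limit read from the data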;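 as to Her2 level: lower value means less Her2 protein in the cells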;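 as to viability: percent of carrier control wells set as 100% viability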). The conditions noted are these: SKBR3 Her2 protein level, 18-24 h, measured here: SKBR3 viability, ATP luminescence, at 10 µM.
For test [2], the target named is Receptor tyrosine-protein kinase erbB-2 (Homo sapiens) (UniProt P04626). The test is described as above. The conditions noted are these: 18-24 h, at 10 µM, stronger effect = lower value.
Sequence of Receptor tyrosine-protein kinase erbB-2 (Homo sapiens) (P04626 whole entry, looked up): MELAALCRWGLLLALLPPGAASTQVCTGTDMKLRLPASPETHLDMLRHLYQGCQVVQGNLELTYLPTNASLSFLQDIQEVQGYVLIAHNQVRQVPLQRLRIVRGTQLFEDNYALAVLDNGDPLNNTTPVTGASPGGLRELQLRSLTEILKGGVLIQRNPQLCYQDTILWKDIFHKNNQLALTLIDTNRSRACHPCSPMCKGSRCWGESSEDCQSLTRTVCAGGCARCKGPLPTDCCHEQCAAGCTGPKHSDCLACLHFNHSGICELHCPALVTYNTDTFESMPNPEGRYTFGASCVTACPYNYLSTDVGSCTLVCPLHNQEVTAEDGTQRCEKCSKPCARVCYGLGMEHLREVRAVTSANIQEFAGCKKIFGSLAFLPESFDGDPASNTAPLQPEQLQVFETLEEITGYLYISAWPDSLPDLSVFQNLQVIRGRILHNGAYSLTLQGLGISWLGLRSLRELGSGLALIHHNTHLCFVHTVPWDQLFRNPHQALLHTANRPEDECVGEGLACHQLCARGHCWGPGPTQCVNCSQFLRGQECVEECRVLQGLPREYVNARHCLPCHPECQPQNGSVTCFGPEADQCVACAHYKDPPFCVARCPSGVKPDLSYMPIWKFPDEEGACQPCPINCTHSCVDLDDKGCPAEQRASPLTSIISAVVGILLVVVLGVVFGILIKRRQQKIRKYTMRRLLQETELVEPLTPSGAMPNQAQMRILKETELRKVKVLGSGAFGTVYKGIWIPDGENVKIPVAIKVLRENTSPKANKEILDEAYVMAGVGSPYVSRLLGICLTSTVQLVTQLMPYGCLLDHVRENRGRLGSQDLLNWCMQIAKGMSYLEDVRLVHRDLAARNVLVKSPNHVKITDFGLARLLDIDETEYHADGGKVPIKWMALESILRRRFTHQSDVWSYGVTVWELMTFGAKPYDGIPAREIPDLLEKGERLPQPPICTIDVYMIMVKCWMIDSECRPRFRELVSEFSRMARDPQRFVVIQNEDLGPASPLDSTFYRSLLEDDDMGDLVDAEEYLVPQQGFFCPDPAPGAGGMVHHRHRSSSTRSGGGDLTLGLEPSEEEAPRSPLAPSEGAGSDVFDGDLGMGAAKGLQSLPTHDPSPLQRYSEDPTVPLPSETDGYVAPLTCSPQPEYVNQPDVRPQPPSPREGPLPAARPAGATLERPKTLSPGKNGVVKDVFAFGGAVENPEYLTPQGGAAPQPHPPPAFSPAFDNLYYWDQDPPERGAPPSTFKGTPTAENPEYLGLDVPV
Test [3] is described as follows: reduced viability of SK-BR-3 breast cancer cells – cell-based, 24 h, human, pilot screen (AID 572).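 Also: compound exposure lasted between 18 and 24 h rather than exactly 24 h; 100% = carrier-treated control wells.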 Conditions: SK-BR-3 viability, CellTiter-Glo luminescence, at 10 µM, stronger effect = lower value.
The nature of test [4]: HUVEC growth inhibition – cell-based, human, primary screen (AID 575;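 active = viability at or below 30% in both replicate assays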;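 also: 100% = median of untreated cell wells with 0.1% DMSO on each plate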). The conditions noted are these: HUVEC proliferation, CellTiter-Glo luminescence, 72 h; at 10 µM; stronger effect = lower value. In a few lines:
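Timing: 72 h treatment at 37 °C; material: HUVEC primary cells; technique: CellTiter-Glo luminescence measuring cellular ATP; controls: vehicle and MePR control wells; measure: percent of median DMSO-control luminescence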

Test [5] is described as follows: H69AR cell proliferation blockers – human, duplicate replicates, primary screen (AID 580;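 active = viability at or under a set limit in both replicates, limit being median viability minus 3 SD, cut at about 48% in these data, passing the limit was not always enough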;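 also: 100% = mean luminescence of untreated wells and 0% = no signal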). Conditions: H69AR lung tumor cells viability, ATP luminescence, 72 h; at 10 µM; stronger effect = lower value.
The nature of test [6]: MRP1 drug-resistance reversers in H69AR cells – cell-based, doxorubicin co-treatment, pilot screen (AID 601;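 active = viability loss from added drug above about 55%, and viability with drug at most 40%, in both replicates, limit read from the data, passing the limit was not always enough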). The conditions noted are these: CellTiter-Glo, 72 h, at 10 µM; for differential viability (reversal): stronger effect = higher value.
The nature of test [7]: yeast transport mutant growth inhibition pilot in 384-well plates, post-Golgi transport modulator project (AID 636; in the data active = inhibition above about 31%). The conditions noted are these: absorbance 615 nm, about 18 h, stronger effect = higher value.
Test [8] in a line: growth suppression of yeast trafficking mutant, preliminary HTS, modulators of trafficking downstream of Golgi apparatus project, 1536-format plate, OD 615 nm (AID 637; in the data active = inhibition above about 30%). Conditions: yeast transport mutant growth, absorbance 615 nm, 18 h; stronger effect = higher value.
[9] abbreviates: H69AR cells + 2 uM doxorubicin, measured here: viability with 2 uM doxorubicin, stronger effect = lower value.
The mark [10] stands for this setting: H69AR cells, compound alone cytotoxicity.

Structures are written as SMILES. Calls of active or inactive are those of the source.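 The calls were made as follows, unless noted: active = viability at or below 10% of carrier control in both of two separate runs; inconclusive = viability at or below 10% in only one of the two runs; inactive = the rest.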

`N#CCc1c(C#N)c(N)nc(N2CCN(S(=O)(=O)c3ccccc3)CC2)c1C#N`: the viability in test [1] is 74%; in test [3], 74% (inactive); in test [4], 59% (inactive); in test [5], 77.6% (inactive); in test [6] (setting [9]), 91.2%; in test [6] (setting [10]), 77.6%. In addition, in test [2], the Her2 level was 75.5% (inactive). The differential viability (reversal) in test [6] (H69AR cells + 2 uM doxorubicin) was -13.6% (inactive). For the same molecule, the inhibition in test [7] is -4.46% (inactive); in test [8] it was 0.16% (inactive).

Consider `CN1CC[n+]2cnc3ccccc3c21`, for which the viability in test [1] is 100%; in test [3] it was 100% (inactive); in test [4], 108% (inactive); in test [5] it was 97.3% (inactive); in test [6] (setting [9]) it was 89.1%; in test [6] (setting [10]), 97.3%. In test [2], the Her2 level is 92% (inactive). The differential viability (reversal) in test [6] (H69AR cells + 2 uM doxorubicin) is 8.2% (inactive). The results for the inhibition in test [7] and in test [8] were -2.24% (inactive) and 6.23% (inactive), respectively.

Consider `CC(C)(C)C(=O)Oc1cc(N)n(S(=O)(=O)c2ccccc2)n1`, for which the viability in test [1] is 93.5%; in test [3] it was 93.5% (inactive); in test [4] it was 102% (inactive); in test [5], 87.1% (inactive); in test [6] (setting [9]), 83.5%; in test [6] (setting [10]), 87.1%. In addition, the Her2 level in test [2] was 101% (inactive). Besides, the differential viability (reversal) in test [6] (H69AR cells + 2 uM doxorubicin) was 3.59% (inactive). The inhibition in test [7] was 0.53% (inactive); in test [8], -5.27% (inactive).

As for `CCCc1[nH]nc2c1C(c1cccc(OC(=O)c3ccco3)c1)C(C#N)=C(N)O2` (stereo not given), the viability was 93.5% in test [1]; 93.5% (inactive) in test [3]; 81.6% (inactive) in test [4]; 95.3% (inactive) in test [5]; 94.1% in test [6] (setting [9]); 95.3% in test [6] (setting [10]). Moreover, in test [2], the Her2 level is 72% (inactive). For the same molecule, in test [6] (H69AR cells + 2 uM doxorubicin), the differential viability (reversal) was 1.18% (inactive). Also, the inhibition in test [7] was -3.16% (inactive); in test [8], -1.11% (inactive).

For `O=C(C1CCCCC1)N1CCC(c2nc3c(nnn3Cc3c(F)cccc3Cl)c(=O)[nH]2)CC1`, the viability in test [1] was 87.5%; in test [3], 87.5% (inactive); in test [4], 85.2% (inactive); in test [5] it was 71.3% (inactive); in test [6] (setting [9]), 22.9%; in test [6] (setting [10]), 71.3%. In addition, in test [2], the Her2 level was 96.5% (inactive). In test [6] (H69AR cells + 2 uM doxorubicin), the differential viability (reversal) is 48.4% (inactive). Also, the inhibition in test [7] was -3.77% (inactive); in test [8], -6.39% (inactive).

Take `CCCCN(CCCC)CCCNC(=O)CC1Oc2ccc(C)cc2NC1=O` (stereo not given): the viability was 102% in test [1]; 102% (inactive) in test [3]; 78% (inactive) in test [4]; 90.7% (inactive) in test [5]; 86% in test [6] (setting [9]); 90.7% in test [6] (setting [10]). In test [2], the Her2 level was 84.5% (inactive). Also, the differential viability (reversal) in test [6] (H69AR cells + 2 uM doxorubicin) is 4.72% (inactive). Besides, the inhibition in test [7] is -6.76% (inactive); in test [8] it was -3.17% (inactive).

For the molecule `Cc1nc2ncnn2c(Nc2ccc3c(c2)OCCO3)c1C`, the viability in test [1] was 91%; in test [3], 91% (inactive); in test [4], 106% (inactive); in test [5], 73.7% (inactive); in test [6] (setting [9]) it was 97.3%; in test [6] (setting [10]) it was 73.7%. The Her2 level in test [2] is 110% (inactive). For the same molecule, in test [6] (H69AR cells + 2 uM doxorubicin), the differential viability (reversal) was -23.6% (inactive). In addition, the results for the inhibition in test [7] and in test [8] were 2.8% (inactive) and 26.1% (inactive), respectively.

`CN1CCN(/C=N/c2sc3c(c2C#N)CCCCC3)CC1`: the viability in test [1] was 97%; in test [3], 97% (inactive); in test [4], 75.9% (inactive); in test [5] it was 84.2% (inactive); in test [6] (setting [9]), 78.1%; in test [6] (setting [10]), 84.2%. Further, the Her2 level in test [2] is 96.5% (inactive). Moreover, in test [6] (H69AR cells + 2 uM doxorubicin), the differential viability (reversal) is 6.14% (inactive). The results for the inhibition in test [7] and in test [8] were 0.67% (inactive) and -9.52% (inactive), respectively.

Consider `COc1ccc(CC(=O)N2CCOCC2)cc1OC`, for which the viability in test [1] is 97.5%; in test [3] it was 97.5% (inactive); in test [4], 102% (inactive); in test [5] it was 91.9% (inactive); in test [6] (setting [9]), 94.2%; in test [6] (setting [10]), 91.9%. In addition, the Her2 level in test [2] was 99% (inactive). Moreover, the differential viability (reversal) in test [6] (H69AR cells + 2 uM doxorubicin) was -2.21% (inactive). The inhibition in test [7] was 0.13% (inactive); in test [8], 3.28% (inactive).

As for `O=C(NCCO)c1cccc2c1C(=O)c1ccccc1-2`, the viability was 97.5% in test [1]; 97.5% (inactive) in test [3]; 98.4% (inactive) in test [4]; 101% (inactive) in test [5]; 85.8% in test [6] (setting [9]); 101% in test [6] (setting [10]). In addition, the Her2 level in test [2] was 95.5% (inactive). Besides, the differential viability (reversal) in test [6] (H69AR cells + 2 uM doxorubicin) was 15.4% (inactive). Moreover, the inhibition in test [7] is -6.4% (inactive); in test [8], -1.48% (inactive).

As to `Cc1onc(-c2ccccc2Cl)c1C(=O)NCc1cccnc1`, the viability was 103% in test [1]; 103% (inactive) in test [3]; 110% (inactive) in test [4]; 94.5% (inactive) in test [5]; 85.4% in test [6] (setting [9]); 94.5% in test [6] (setting [10]). The Her2 level in test [2] was 102% (inactive). Besides, in test [6] (H69AR cells + 2 uM doxorubicin), the differential viability (reversal) is 9.16% (inactive). The inhibition is -4.8% (inactive) in test [7] and 6.13% (inactive) in test [8].

Turning to `CNC(=O)CC(C(=O)O)c1ccc(OC(C)C)cc1` (stereo not given), the viability is 105% in test [1]; 105% (inactive) in test [3]; 92.3% (inactive) in test [4]; 90% (inactive) in test [5]; 85.7% in test [6] (setting [9]); 90% in test [6] (setting [10]). Moreover, the Her2 level in test [2] was 85.5% (inactive). Moreover, the differential viability (reversal) in test [6] (H69AR cells + 2 uM doxorubicin) was 4.31% (inactive). In addition, the figures for the inhibition in test [7] and in test [8] were -5.07% (inactive) and 1.75% (inactive), respectively.

Turning to `CCOc1cc(-c2nc(-c3ccccc3OC)no2)cc(OCC)c1OCC`, the viability in test [1] was 90%; in test [3], 90% (inactive); in test [4] it was 97.4% (inactive); in test [5], 92.5% (inactive); in test [6] (setting [9]) it was 95.1%; in test [6] (setting [10]), 92.5%. Besides, the Her2 level in test [2] was 96.5% (inactive). The differential viability (reversal) in test [6] (H69AR cells + 2 uM doxorubicin) is -2.62% (inactive). The inhibition in test [7] was -2.13% (inactive); in test [8], 22% (inactive).

On to `FC(F)Oc1ccc(-c2csc(Cc3nnc4n3CCCCC4)n2)cc1`, for which the viability is 78% in test [1]; 78% (inactive) in test [3]; 110% (inactive) in test [4]; 97.2% (inactive) in test [5]; 91.5% in test [6] (setting [9]); 97.2% in test [6] (setting [10]). The Her2 level in test [2] was 102% (inactive). Further, the differential viability (reversal) in test [6] (H69AR cells + 2 uM doxorubicin) was 5.74% (inactive). Also, the inhibition in test [7] was -7.26% (inactive); in test [8], -9.05% (inactive).
